Experimental data reported in ChEMBL document CHEMBL1129512, “Studies on the mechanism of phosphatidylinositol 3-kinase inhibition by wortmannin and related analogs” (J Med Chem, 1996).
Values joined by “and” are separate entries in the source; they are usually repeats but may differ in a detail not shown here. Equal values may be shown once. Blank lines part the entries; values can stand above or below the molecule they belong to.

Experiments:
Mus musculus [1] = assay: In vivo inhibition of tumor growth in C3H Mammary model was evaluated at dose 0.50 mg/kg peroral administration; assay type: functional; conditions: route oral
Outline: (§1)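 Murine tumours were serially passaged as tumour fragments, implanted s.c. by trochar in the axillary region. Daily oral dosing began 1 day after implant, as a suspension in 2.5% emulphor EL-620 in 0.9% NaCl. There were 10 randomized mice per group. Tumours were measured by caliper the day after the last dose, with weight = length × width² × 0.5. Inhibition was 100 × (1 − mean treated/mean control weight). A group was toxic if lethality was >25%.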

Mus musculus [2] = assay: In vivo inhibition of tumor growth in C3H Mammary model was evaluated at dose 1.0 mg/kg peroral administration; assay type: functional; conditions: route oral; outline: as §1
[3] = In vitro inhibitory activity against Phosphatidylinositol 3-Kinase
Outline: (§2)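 Purified PI 3-kinase from bovine brain was used as the enzyme source. Results are reported as IC50 values.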

Mus musculus [4] = assay: In vivo inhibition of tumor growth in C3H Mammary model was evaluated at dose 10 mg/kg peroral administration; assay type: functional; conditions: route oral
Outline: (§3)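 Murine C3H mammary tumour fragments were implanted subcutaneously by trochar in the axillary region, in groups of 10 randomized mice. Oral dosing started 1 day after implant, daily ×10, as a suspension in 2.5% emulphor EL-620 in 0.9% NaCl (water for one analog). Tumour weight, calculated as length×width²×0.5 from calipers, was measured the day after the last dose. Percent inhibition was calculated versus controls. Groups with >25% lethality were scored toxic.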

Mus musculus [5] = assay: In vivo inhibition of tumor growth in C3H Mammary model was evaluated at dose 5.0 mg/kg peroral administration; range is 60-79%; assay type: functional; conditions: route oral; outline: as §3
[6] = Inhibition of Phosphatidylinositol 3-Kinase; outline: as §2
Mus musculus [7] = assay: IIn vivo inhibition of tumor growth in B-16 melanoma model was evaluated by inhibition of tumor growth at dose 0.75 mg/kg peroral administration; assay type: functional; conditions: B16, route oral; outline: as §1
Mus musculus [8] = assay: In vivo inhibition of tumor growth B-16 melanoma model was evaluated at dose 1.50 mg/kg peroral administration; assay type: functional; conditions: B16, route oral; outline: as §1
Mus musculus [9] = assay: In vivo inhibition of tumor growth in 6C3HED lymphosarcomal was evaluated at dose 0.75 mg/kg peroral administration; assay type: functional; conditions: route oral; outline: as §1
Mus musculus [10] = assay: In vivo inhibition of tumor growth in 6C3HED lymphosarcomal was evaluated at dose 1.50 mg/kg peroral administration; assay type: functional; conditions: route oral; outline: as §1
Mus musculus [11] = assay: In vivo inhibition of tumor growth in C-26 colon model was evaluated dose 0.75 mg/kg peroral administration; assay type: functional; conditions: route oral; outline: as §1
Mus musculus [12] = assay: In vivo inhibition of tumor growth in C-26 colon model was evaluated dose 1.50 mg/kg peroral administration; assay type: functional; conditions: route oral; outline: as §1
Mus musculus [13] = assay: In vivo inhibition of tumor growth in C3H Mammary model was evaluated at dose 2.50 mg/kg peroral administration; assay type: functional; conditions: route oral; outline: as §1
Mus musculus [14] = assay: In vivo inhibition of tumor growth in Lewis lung model was evaluated at dose 0.75 mg/kg peroral administration; assay type: functional; conditions: route oral; outline: as §1
Mus musculus [15] = assay: In vivo inhibition of tumor growth in Lewis lung model was evaluated at dose 1.50 mg/kg peroral administration; assay type: functional; conditions: route oral; outline: as §1
Mus musculus [16] = assay: In vivo inhibition of tumor growth in M-5076 ovarian model was evaluated at dose 0.75 mg/kg peroral administration; assay type: functional; conditions: M5076, route oral
Outline: (§4)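 For the murine M-5076 ovarian tumour, fragments were implanted s.c. by trochar in the axilla. Daily oral dosing began 5 days after implant, as a suspension in 2.5% emulphor EL-620/0.9% NaCl. There were 10 randomized mice per group.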

Mus musculus [17] = assay: In vivo inhibition of tumor growth in M-5076 ovarian model was evaluated at dose 1.50 mg/kg peroral administration; assay type: functional; conditions: M5076, route oral; outline: as §4
Mus musculus [18] = assay: In vivo inhibition of tumor growth in X-5563 plasma cell myeloma model was evaluated at dose 1.25 mg/kg peroral administration; assay type: functional; conditions: route oral
Homo sapiens [19] = assay: In vivo inhibition of tumor growth in PANC-1 pancreatic model was evaluated at dose 0.75 mg/kg peroral administration; assay type: functional; conditions: route oral
Outline: (§5)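 Human xenograft fragments were implanted s.c. via trochar in the axillary region of mice. Daily oral dosing began 7 days after implant, as a suspension in 2.5% emulphor EL-620 in 0.9% NaCl. There were 10 randomized mice per group. Tumours were measured by caliper 5 days after the last dose, with weight = length × width² × 0.5. Inhibition was 100 × (1 − treated/control mean weight), and toxic meant lethality >25%.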

Homo sapiens [20] = assay: In vivo inhibition of tumor growth in VRC5 colon model was evaluated at dose 0.75 mg/kg peroral administration; assay type: functional; conditions: route oral
Homo sapiens [21] = assay: In vivo inhibition of tumor growth in VRC5 colon model was evaluated at dose 1.50 mg/kg peroral administration; assay type: functional; conditions: route oral
Homo sapiens [22] = assay: In vivo toxicity against PI 3-Kinase in GC3 colon model was evaluated by inhibition of tumor growth at dose 0.75 mg/kg peroral administration; assay type: functional; conditions: route oral; outline: as §5
Homo sapiens [23] = assay: In vivo inhibition of tumor growth IGROV1 ovarian model was evaluated at dose 0.75 mg/kg peroral administration; assay type: functional; conditions: IGROV-1, route oral
Outline: (§6)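 HC1 colon and IGROV1 ovarian xenografts were implanted s.c. as fragments by axillary trochar. Daily oral dosing started 14 days after implant, as a suspension in 2.5% emulphor EL-620/0.9% NaCl. Groups were 10 randomized mice.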

Homo sapiens [24] = assay: In vivo inhibition of tumor growth MX-1 mammary model was evaluated at dose 1.50 mg/kg peroral administration; assay type: functional; conditions: route oral
Homo sapiens [25] = assay: In vivo inhibition of tumor growth PANC-1 pancreatic model was evaluated at dose 1.50 mg/kg peroral administration; assay type: functional; conditions: route oral; outline: as §5
Homo sapiens [26] = assay: In vivo inhibition of tumor growth in BXPC-3 pancreatic model was evaluated at dose 0.75 mg/kg peroral administration; range is 60-79%; assay type: functional; conditions: route oral; outline: as §5
Homo sapiens [27] = assay: In vivo inhibition of tumor growth in BXPC-3 pancreatic model was evaluated at dose 1.50 mg/kg peroral administration; assay type: functional; conditions: route oral; outline: as §5
Homo sapiens [28] = assay: In vivo inhibition of tumor growth in CX-1 colon model was evaluated at dose 0.75 mg/kg peroral administration; assay type: functional; conditions: route oral; outline: as §5
Homo sapiens [29] = assay: In vivo inhibition of tumor growth in CX-1 colon model was evaluated at dose 1.50 mg/kg peroral administration; assay type: functional; conditions: route oral; outline: as §5
Homo sapiens [30] = assay: In vivo inhibition of tumor growth in GC3 colon model was evaluated at dose 0.38 mg/kg peroral administration; assay type: functional; conditions: route oral; outline: as §5
Homo sapiens [31] = assay: In vivo inhibition of tumor growth in HC1 colon model was evaluated at dose 0.75 mg/kg peroral administration; assay type: functional; conditions: route oral; outline: as §6
Homo sapiens [32] = assay: In vivo inhibition of tumor growth in HC1 colon model was evaluated at dose 1.50 mg/kg peroral administration; assay type: functional; conditions: route oral; outline: as §6
Homo sapiens [33] = assay: In vivo inhibition of tumor growth in LX-1 lung model was evaluated at dose 0.38 mg/kg peroral administration; assay type: functional; conditions: route oral; outline: as §5
Homo sapiens [34] = assay: In vivo inhibition of tumor growth in LX-1 lung model was evaluated at dose 0.75 mg/kg peroral administration; assay type: functional; conditions: route oral; outline: as §5
Homo sapiens [35] = assay: In vivo inhibition of tumor growth in MX-1 mammary model was evaluated at dose 0.75 mg/kg peroral administration; assay type: functional; conditions: route oral
Homo sapiens [36] = assay: In vivo inhibition of tumor growth in PACA-2 pancreatic model was evaluated at dose 0.75 mg/kg peroral administration; assay type: functional; conditions: route oral; outline: as §5
Homo sapiens [37] = assay: In vivo inhibition of tumor growth in PACA-2 pancreatic model was evaluated at dose 1.50 mg/kg peroral administration; assay type: functional; conditions: route oral; outline: as §5
Homo sapiens [38] = assay: In vivo inhibition of tumor growth in IGROV1 ovarian model was evaluated at dose 1.50 mg/kg peroral administration; assay type: functional; conditions: IGROV-1, route oral; outline: as §6
Mus musculus [39] = assay: In vivo inhibition of tumor growth in C3H Mammary model was evaluated at dose 1.25 mg/kg peroral administration; range is 60-79%; assay type: functional; conditions: route oral; outline: as §1

Compound: COC[C@H]1OC(=O)c2coc3c2[C@@]1(C)C1=C(C3=O)[C@@H]2CC[C@H](O)[C@@]2(C)C[C@H]1OC(C)=O
- inhibition in vivo at 0.5 mg/kg (Mus musculus [1]): < 60%
- inhibition in vivo at 1 mg/kg (Mus musculus [2]): > 25%
- IC50 [3]: 0.0005 µM

Compound: COC[C@H]1OC(=O)c2c(C)oc3c2[C@@]1(C)C1=C(C3=O)[C@@H]2CCC(=O)[C@@]2(C)C[C@H]1OC(C)=O
- IC50 [3]: > 0.5 µM

Compound: COC[C@H]1OC(=O)c2coc3c2[C@@]1(C)C1=C(C3=O)[C@@H]2CC=C(OC(C)=O)[C@@]2(C)C[C@H]1OC(C)=O
- IC50 [3]: 0.059 µM

Compound: COC[C@H]1OC(=O)C23CC2COC2=C3[C@@]1(C)C1=C(C2=O)[C@@H]2CCC(=O)[C@@]2(C)C[C@H]1OC(C)=O (stereo partly specified)
- IC50 [3]: > 0.5 µM

Compound: COC[C@H]1OC(=O)c2coc3c2[C@@]1(C)C1=C(C3=O)[C@@H]2CCC(=O)[C@@]2(C)C[C@H]1OC(C)=O [WORTMANNIN]
- inhibition in vivo at 0.75 mg/kg (Mus musculus [7]): < 60%
- inhibition in vivo at 1.5 mg/kg (Mus musculus [8]): > 25%
- inhibition in vivo at 0.75 mg/kg (Mus musculus [9]): < 60%
- inhibition in vivo at 1.5 mg/kg (Mus musculus [10]): > 25%
- inhibition in vivo at 0.75 mg/kg (Mus musculus [11]): < 60%
- inhibition in vivo at 1.5 mg/kg (Mus musculus [12]): > 25%
- inhibition in vivo at 2.5 mg/kg (Mus musculus [13]): > 25%
- inhibition in vivo at 0.75 mg/kg (Mus musculus [14]): < 60%
- inhibition in vivo at 1.5 mg/kg (Mus musculus [15]): > 25%
- inhibition in vivo at 0.75 mg/kg (Mus musculus [16]): < 60%
- inhibition in vivo at 1.5 mg/kg (Mus musculus [17]): > 25%
- Inhibition (Mus musculus [18]): <60% and >25%
- IC50 [3]: 0.0042 µM
- inhibition in vivo at 0.75 mg/kg (Homo sapiens [19]): < 60%
- inhibition in vivo at 0.75 mg/kg (Homo sapiens [20]): < 60%
- inhibition in vivo at 1.5 mg/kg (Homo sapiens [21]): > 25%
- inhibition in vivo at 0.75 mg/kg (Homo sapiens [22]): > 25%
- inhibition in vivo at 0.75 mg/kg (Homo sapiens [23]): < 60%
- inhibition in vivo at 1.5 mg/kg (Homo sapiens [24]): > 25%
- inhibition in vivo at 1.5 mg/kg (Homo sapiens [25]): > 25%
- inhibition in vivo at 0.75 mg/kg (Homo sapiens [26]): 79%
- inhibition in vivo at 1.5 mg/kg (Homo sapiens [27]): > 25%
- inhibition in vivo at 0.75 mg/kg (Homo sapiens [28]): < 60%
- inhibition in vivo at 1.5 mg/kg (Homo sapiens [29]): > 25%
- inhibition in vivo at 0.38 mg/kg (Homo sapiens [30]): > 25%
- inhibition in vivo at 0.75 mg/kg (Homo sapiens [31]): < 60%
- inhibition in vivo at 1.5 mg/kg (Homo sapiens [32]): > 25%
- inhibition in vivo at 0.38 mg/kg (Homo sapiens [33]): < 60%
- inhibition in vivo at 0.75 mg/kg (Homo sapiens [34]): > 25%
- inhibition in vivo at 0.75 mg/kg (Homo sapiens [35]): < 60%
- inhibition in vivo at 0.75 mg/kg (Homo sapiens [36]): < 60%
- inhibition in vivo at 1.5 mg/kg (Homo sapiens [37]): > 25%
- inhibition in vivo at 1.5 mg/kg (Homo sapiens [38]): > 25%
- inhibition in vivo at 1.25 mg/kg (Mus musculus [39]): 79%

The next lines start with results.

- IC50 [3]: > 0.5 µM
Compound: CC/N=C/C1=C(O)O[C@H](COC)[C@@]2(C)C1=C(O)C(=O)C1=C2[C@H](OC(C)=O)C[C@]2(C)C(=O)CC[C@@H]12

- IC50 [3]: > 0.5 µM
Compound: CCC/N=C\C1=C(O)O[C@H](COC)[C@@]2(C)C1=C(O)C(=O)C1=C2[C@H](OC(C)=O)C[C@]2(C)C(=O)CC[C@@H]12

- IC50 [6]: 0.08 µM
Compound: CCN(/C=C1\C(=O)O[C@H](COC)[C@@]2(C)C1=C(O)C(=O)C1=C2[C@H](OC(C)=O)C[C@]2(C)C(=O)CC[C@@H]12)CC
- inhibition in vivo at 10 mg/kg (Mus musculus [4]): > 25%
- inhibition in vivo at 5 mg/kg (Mus musculus [5]): 79%

- IC50 [3]: 0.271 µM
Compound: COC[C@H]1OC(=O)C2=CCOC3=C2[C@@]1(C)C1=C(C3=O)[C@@H]2CCC(=O)[C@@]2(C)C[C@H]1OC(C)=O
